This is an account of results in ChEMBL document CHEMBL1139081, “Rational design, synthesis, and structure-activity relationship of benzoxazolones: new potent mglu5 receptor antagonists based on the fenobam structure” (Bioorg Med Chem Lett, 2007).

System in the first data set: not listed separately
The experiment in a line: Clearance in rat. It counts as ADME, organism-based. As to conditions: in vivo.
In general, clearance refers to the volume of plasma or blood freed of the substance per unit of time. A low value points to inefficient removal. `Cc1cccc(NC(=O)c2cccc3oc(=O)[nH]c23)n1` showed a clearance of 8.2 mL/min/kg.

The next data set deals with T1, Metabotropic glutamate receptor 5 (Homo sapiens, UniProt P41594). The experiment in a line: Binding affinity to mGluR5.
T1 sequence (P41594 whole entry): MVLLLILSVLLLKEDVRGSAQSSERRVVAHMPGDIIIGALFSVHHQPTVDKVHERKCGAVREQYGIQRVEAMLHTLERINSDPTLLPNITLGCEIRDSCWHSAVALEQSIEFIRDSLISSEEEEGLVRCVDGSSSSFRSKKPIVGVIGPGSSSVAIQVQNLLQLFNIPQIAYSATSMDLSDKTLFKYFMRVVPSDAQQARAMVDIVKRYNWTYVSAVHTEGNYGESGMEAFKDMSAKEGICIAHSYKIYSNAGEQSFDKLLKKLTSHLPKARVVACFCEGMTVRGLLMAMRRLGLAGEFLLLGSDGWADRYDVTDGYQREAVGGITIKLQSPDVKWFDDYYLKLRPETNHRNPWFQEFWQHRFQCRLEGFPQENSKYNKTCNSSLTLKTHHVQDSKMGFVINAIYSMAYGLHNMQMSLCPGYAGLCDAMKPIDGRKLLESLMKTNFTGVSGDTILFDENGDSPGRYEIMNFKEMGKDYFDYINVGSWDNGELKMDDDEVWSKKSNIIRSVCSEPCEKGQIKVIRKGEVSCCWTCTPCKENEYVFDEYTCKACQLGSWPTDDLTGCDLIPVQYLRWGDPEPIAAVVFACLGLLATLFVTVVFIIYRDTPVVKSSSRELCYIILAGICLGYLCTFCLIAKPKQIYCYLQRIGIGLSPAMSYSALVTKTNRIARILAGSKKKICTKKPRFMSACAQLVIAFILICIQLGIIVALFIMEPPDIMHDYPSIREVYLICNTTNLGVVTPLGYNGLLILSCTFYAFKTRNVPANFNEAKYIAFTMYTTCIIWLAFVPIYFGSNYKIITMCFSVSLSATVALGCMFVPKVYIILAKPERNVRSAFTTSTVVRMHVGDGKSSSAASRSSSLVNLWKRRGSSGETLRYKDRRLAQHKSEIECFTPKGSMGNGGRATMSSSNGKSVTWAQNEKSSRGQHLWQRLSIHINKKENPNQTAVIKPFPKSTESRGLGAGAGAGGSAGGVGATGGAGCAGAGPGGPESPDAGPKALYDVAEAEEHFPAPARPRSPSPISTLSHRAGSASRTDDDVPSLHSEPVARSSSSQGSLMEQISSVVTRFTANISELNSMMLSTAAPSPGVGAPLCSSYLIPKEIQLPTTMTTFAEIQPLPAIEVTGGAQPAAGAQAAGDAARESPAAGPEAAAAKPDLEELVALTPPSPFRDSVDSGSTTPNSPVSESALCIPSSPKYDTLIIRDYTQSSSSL
Settings: not given
As a reminder, the Ki is the dissociation constant of the complex between target and ligand, obtained from inhibition or displacement. A lower Ki goes with tighter binding. In the case of `O=C(Nc1cccc(Cl)c1)c1cccc2oc(=O)[nH]c12`, the Ki turned out to be 68 nM.

In turn, `O=C(Nc1cccc(Cl)c1)c1cccc2[nH]c(=O)oc12` returned a Ki above 10000 nM.

In turn, `O=C1Cc2cccc(C(=O)Nc3cccc(Cl)c3)c2N1` had an inhibitory constant (Ki) of 397 nM.

For `O=C1COc2cccc(C(=O)Nc3cccc(Cl)c3)c2N1`, the Ki turned out to be 2900 nM.

Take `CC(=O)Nc1ccccc1C(=O)Nc1cccc(Cl)c1`: the inhibition constant (Ki) was above 10000 nM.

Take `O=C(Nc1cccc(Cl)c1)c1cccc2[nH]c(=O)[nH]c12`: the Ki was determined as 3900 nM.

`Cn1c(=O)[nH]c2c(C(=O)Nc3cccc(Cl)c3)cccc21` yielded an inhibition constant (Ki) above 10000 nM.

Compound `O=C(Nc1cccc(Cl)c1)c1cccc2cc[nH]c12` gave an inhibition constant (Ki) of 3900 nM.

The compound `O=C(Nc1cccc(Cl)c1)c1cccc2nn[nH]c12` registered a Ki above 10000 nM.

Compound `O=C(Nc1ccccc1)c1cccc2oc(=O)[nH]c12` came in with a Ki of 2200 nM.

The compound `O=C(Nc1cccc(Br)c1)c1cccc2oc(=O)[nH]c12` displayed a Ki of 56 nM.

As to `Cc1nccc(NC(=O)c2cccc3oc(=O)[nH]c23)n1`, affinity was put at a Ki of 1970 nM.

Take `O=C(Nc1cccc(C(F)(F)F)c1)c1cccc2oc(=O)[nH]c12`: the Ki was determined as 485 nM.

For the compound `Cc1cccc(NC(=O)c2cccc3oc(=O)[nH]c23)c1`, the inhibitory constant (Ki) came out at 109 nM.

`O=C(Nc1cc(Cl)cc(Cl)c1)c1cccc2oc(=O)[nH]c12`: the Ki is above 10000 nM.

Consider `O=C(Nc1ccccc1Cl)c1cccc2oc(=O)[nH]c12`, for which the Ki is above 10000 nM.

In turn, `O=C(Nc1ccc(Cl)cc1)c1cccc2oc(=O)[nH]c12` returned a Ki of 3800 nM.

`Cc1cc(NC(=O)c2cccc3oc(=O)[nH]c23)ccn1` had an inhibitory constant (Ki) of 3100 nM.

For `N#Cc1cccc(NC(=O)c2cccc3oc(=O)[nH]c23)c1`, affinity was put at a Ki of 327 nM.

`Cc1nc(NC(=O)c2cccc3oc(=O)[nH]c23)cs1`: the Ki stood at 250 nM.

`O=C(Nc1cccc(Cl)c1)c1cccc2nc[nH]c12` came in with a Ki above 10000 nM.

The compound `Cc1cccc(NC(=O)c2cccc3oc(=O)[nH]c23)n1` returned a Ki of 95 nM.

In the case of `COc1cccc(NC(=O)c2cccc3oc(=O)[nH]c23)c1`, the Ki was found to be 3900 nM.

With `O=C(Nc1ccccn1)c1cccc2oc(=O)[nH]c12`, the Ki worked out at 251 nM.

A further data set addresses T1, Metabotropic glutamate receptor 5. The experiment in a line: Antagonist activity at mGluR5 assessed as inhibition of Ca2+ […] by FLIPR. It counts as functional.
Settings: not given
As a reminder, the IC50 is the concentration that gives 50% inhibition. With `O=C(Nc1cccc(Cl)c1)c1cccc2oc(=O)[nH]c12`, the half-inhibitory concentration (IC50) turned out to be 195 nM.

With `O=C(Nc1cccc(Br)c1)c1cccc2oc(=O)[nH]c12`, the IC50 is 94 nM.

Regarding `Cc1cccc(NC(=O)c2cccc3oc(=O)[nH]c23)c1`, the IC50 was determined as 104 nM.

Consider `Cc1cccc(NC(=O)c2cccc3oc(=O)[nH]c23)n1`, for which the IC50 amounted to 60 nM.

System in the next data set: not listed separately
The experiment in a line: Ratio of drug level in brain to plasma in rat after 3 hrs. It counts as ADME. As to conditions: brain and plasma. The procedure, abridged: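 Blood/brain partitioning checked 3 h after administration as brain-to-plasma concentration ratio; cerebrospinal fluid concentration also measured, expressed as percentage of plasma concentration.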
In general, Kp refers to the ratio of the level in a tissue or fluid to that in plasma or blood. As for `Cc1cccc(NC(=O)c2cccc3oc(=O)[nH]c23)n1`, the Kp at 3 h worked out at 0.06.

The species named for a further data set is Mus musculus. The experiment in a line: Decrease in stress-induced hyperthermia in NMRI mouse. It counts as functional. Particulars: read-out: MED. The procedure, abridged:
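Stress-induced hyperthermia model of anxiety in NMRI mice, read as change in temperature (DT). Oral dosing at 10 and 30 mg/kg, vehicle 0.3% Tween 80 in 0.9% NaCl, 60 min pre-treatment. Each group compared to vehicle by independent t-test.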
On to `Cc1cccc(NC(=O)c2cccc3oc(=O)[nH]c23)n1`, for which the minimal effective dose worked out at 10 mg/kg.

System in another data set: not listed separately
In words: Half life in rat. It counts as ADME, organism-based. Particulars: in vivo.
What is called half-life is the time in which the quantity being followed falls by half. The compound `Cc1cccc(NC(=O)c2cccc3oc(=O)[nH]c23)n1` showed a half-life of 13.2 min.

System in a further data set: not listed separately
In words: Oral bioavailability in rat. It counts as ADME, organism-based. As to conditions: in vivo.
In general, bioavailability refers to the share of a dose that reaches the circulation, judged against a reference dose that is usually intravenous. With `Cc1cccc(NC(=O)c2cccc3oc(=O)[nH]c23)n1`, the bioavailability was determined as 64%.

System in another data set: not listed separately
In words: Volume of distribution in rat. It counts as ADME, organism-based. As to conditions: in vivo.
Broadly, the Vd is the apparent volume that relates the amount in the body to the concentration in plasma or blood. High values mean extensive tissue distribution, low ones confinement near the circulation. `Cc1cccc(NC(=O)c2cccc3oc(=O)[nH]c23)n1` returned a Vd of 0.18 L/kg.
